ChEMBL document CHEMBL4715736, “Identification of anticancer agents based on the thieno[2,3-b]pyridine and 1H-pyrazole molecular scaffolds” (2016)

Key:
Type in all cases: functional
SK-MEL-28 [1] = assay: Growth inhibition of human SK-MEL-28 cells incubated for 48 hrs by sulforhodamine B assay
Summary of the method: (§1)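 NCI DTP 60-line human tumour panel. Dose-response curves were run only for ligands active in the initial 10 µM screen. GI50 (concentration giving 50% of maximal inhibition of proliferation) and TGI (concentration giving total growth inhibition) were derived from these curves.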

CCRF-CEM = assay: Growth inhibition of human CCRF-CEM cells assessed as cell growth at 1 uM incubated for 48 hrs by sulforhodamine B assay relative to control; settings: read-out: Activity
Summary of the method: (§2)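 NCI Developmental Therapeutics Program NCI60 panel. Compounds that were active in the 10 µM one-dose screen went on to dose–response testing. Growth at each concentration is expressed relative to untreated control (100%). GI50 (concentration giving 50% of maximal inhibition of proliferation) and TGI (concentration giving total growth inhibition) were derived from the curves.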

SF-295 = assay: Growth inhibition of human SF-295 cells assessed as cell growth at 0.01 uM incubated for 48 hrs by sulforhodamine B assay relative to control; settings: read-out: Activity
UACC-62 = assay: Growth inhibition of human UACC-62 cells assessed as cell growth at 1 uM incubated for 48 hrs by sulforhodamine B assay relative to control; settings: read-out: Activity
HOP-62 = assay: Growth inhibition of human HOP-62 cells assessed as cell growth at 0.01 uM incubated for 48 hrs by sulforhodamine B assay relative to control; settings: read-out: Activity
HCT-15 = assay: Growth inhibition of human HCT-15 cells assessed as cell growth at 1 uM incubated for 48 hrs by sulforhodamine B assay relative to control; settings: read-out: Activity
DU-145 [2] = assay: Growth inhibition of human DU-145 cells assessed as cell growth at 0.1 uM incubated for 48 hrs by sulforhodamine B assay relative to control; settings: read-out: Activity; summary of the method: as §2
SN12C = assay: Growth inhibition of human SN12C cells incubated for 48 hrs by sulforhodamine B assay; settings: for CC50: read-out: LC50 (the source's name); summary of the method: as §1
OVCAR-8 = assay: Growth inhibition of human OVCAR-8 cells incubated for 48 hrs by sulforhodamine B assay; settings: for CC50: read-out: LC50 (the source's name); summary of the method: as §1
SF-268 = assay: Growth inhibition of human SF-268 cells assessed as cell growth at 100 uM incubated for 48 hrs by sulforhodamine B assay relative to control; settings: read-out: Activity
CAKI-1 = assay: Growth inhibition of human CAKI-1 cells assessed as cell growth at 1 uM incubated for 48 hrs by sulforhodamine B assay relative to control; settings: read-out: Activity; summary of the method: as §2
KM12 = assay: Growth inhibition of human KM12 cells assessed as cell growth at 0.1 uM incubated for 48 hrs by sulforhodamine B assay relative to control; settings: read-out: Activity
SNB-19 = assay: Growth inhibition of human SNB-19 cells incubated for 48 hrs by sulforhodamine B assay; summary of the method: as §1
NCI/ADR-RES = assay: Growth inhibition of human NCI/ADR-RES cells assessed as cell growth at 0.01 uM incubated for 48 hrs by sulforhodamine B assay relative to control; settings: read-out: Activity
DU-145 [3] = assay: Growth inhibition of human DU-145 cells assessed as cell growth at 1 uM incubated for 48 hrs by sulforhodamine B assay relative to control; settings: read-out: Activity; summary of the method: as §2
ACHN = assay: Growth inhibition of human ACHN cells assessed as cell growth at 1 uM incubated for 48 hrs by sulforhodamine B assay relative to control; settings: read-out: Activity
U-251 [4] = assay: Growth inhibition of human U-251 cells assessed as cell growth at 0.01 uM incubated for 48 hrs by sulforhodamine B assay relative to control; settings: read-out: Activity
MCF7 = assay: Growth inhibition of human MCF7 cells incubated for 48 hrs by sulforhodamine B assay; settings: for CC50: read-out: LC50 (the source's name)
Summary of the method: (§3)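 NCI60 panel at the NCI Developmental Therapeutics Program. Only compounds active in the 10 µM screen went to dose-response testing. GI50, the concentration giving 50% of maximal inhibition of proliferation, and TGI, the concentration giving total growth inhibition, were derived from the dose-response curves.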

UO-31 = assay: Growth inhibition of human UO-31 cells assessed as cell growth at 0.01 uM incubated for 48 hrs by sulforhodamine B assay relative to control; settings: read-out: Activity
OVCAR-4 [5] = assay: Growth inhibition of human OVCAR-4 cells incubated for 48 hrs by sulforhodamine B assay; settings: for CC50: read-out: LC50 (the source's name); summary of the method: as §1
HCT-116 = assay: Growth inhibition of human HCT-116 cells assessed as cell growth at 1 uM incubated for 48 hrs by sulforhodamine B assay relative to control; settings: read-out: Activity
OVCAR-4 [6] = assay: Growth inhibition of human OVCAR-4 cells assessed as cell growth at 0.01 uM incubated for 48 hrs by sulforhodamine B assay relative to control; settings: read-out: Activity
LOX IMVI = assay: Growth inhibition of human LOX IMVI cells assessed as cell growth at 0.01 uM incubated for 48 hrs by sulforhodamine B assay relative to control; settings: read-out: Activity
Hs-578T = assay: Growth inhibition of human Hs-578T cells incubated for 48 hrs by sulforhodamine B assay; settings: for CC50: read-out: LC50 (the source's name); summary of the method: as §3
RPMI-8226 = assay: Growth inhibition of human RPMI-8226 cells assessed as cell growth at 0.1 uM incubated for 48 hrs by sulforhodamine B assay relative to control; settings: read-out: Activity
SK-MEL-28 [7] = assay: Growth inhibition of human SK-MEL-28 cells assessed as cell growth at 0.1 uM incubated for 48 hrs by sulforhodamine B assay relative to control; settings: read-out: Activity
OVCAR-3 = assay: Growth inhibition of human OVCAR-3 cells assessed as cell growth at 1 uM incubated for 48 hrs by sulforhodamine B assay relative to control; settings: read-out: Activity
NCI-H23 = assay: Growth inhibition of human NCI-H23 cells assessed as cell growth at 1 uM incubated for 48 hrs by sulforhodamine B assay relative to control; settings: read-out: Activity
PC-3 = assay: Growth inhibition of human PC-3 cells assessed as cell growth at 0.1 uM incubated for 48 hrs by sulforhodamine B assay relative to control; settings: read-out: Activity
NCI-H322M = assay: Growth inhibition of human NCI-H322M cells assessed as cell growth at 0.1 uM incubated for 48 hrs by sulforhodamine B assay relative to control; settings: read-out: Activity
U-251 [8] = assay: Growth inhibition of human U-251 cells assessed as cell growth at 0.1 uM incubated for 48 hrs by sulforhodamine B assay relative to control; settings: read-out: Activity
SK-OV-3 = assay: Growth inhibition of human SK-OV-3 cells assessed as cell growth at 100 uM incubated for 48 hrs by sulforhodamine B assay relative to control; settings: read-out: Activity
HT-29 [9] = assay: Growth inhibition of human HT-29 cells assessed as cell growth at 0.1 uM incubated for 48 hrs by sulforhodamine B assay relative to control; settings: read-out: Activity
TK-10 = assay: Growth inhibition of human TK-10 cells assessed as cell growth at 0.01 uM incubated for 48 hrs by sulforhodamine B assay relative to control; settings: read-out: Activity
HT-29 [10] = assay: Growth inhibition of human HT-29 cells assessed as cell growth at 100 uM incubated for 48 hrs by sulforhodamine B assay relative to control; settings: read-out: Activity

`CCc1cccc(C)c1NC(=O)c1sc2nc3c(cc2c1N)C(=O)CCC3` showed a GI50 (SK-MEL-28 [1]) of 0.133 µM, an LC50 (SK-MEL-28 [1]) greater than 100 µM and a TGI (SK-MEL-28 [1]) greater than 100 µM. It also gave a growth at 1 µM (CCRF-CEM) of 16%, a growth at 0.01 µM (SF-295) of 89% and a growth at 1 µM (UACC-62) of 37%. For the same compound, the growth at 0.01 µM (HOP-62) was 94%, the growth at 1 µM (HCT-15) was 29% and the growth at 0.1 µM (DU-145 [2]) was 102%. It also gave a GI50 (SN12C) of 0.0104 µM, a TGI (SN12C) greater than 100 µM and a CC50 (SN12C) greater than 100 µM. For the same compound, the GI50 (OVCAR-8) was 2.13 µM, the TGI (OVCAR-8) was no less than 100 µM and the CC50 (OVCAR-8) was greater than 100 µM. It also gave a growth at 100 µM (SF-268) of 5%, a growth at 1 µM (CAKI-1) of 31% and a growth at 0.1 µM (KM12) of 92%. It also gave a GI50 (SNB-19) of 0.87 µM, an LC50 (SNB-19) greater than 100 µM and a TGI (SNB-19) greater than 100 µM. The growth at 0.01 µM (NCI/ADR-RES) was 100%, the growth at 1 µM (DU-145 [3]) was 21% and the growth at 1 µM (ACHN) was 44%. The growth at 0.01 µM (U-251 [4]) was 94%, the GI50 (MCF7) was 0.36 µM and the TGI (MCF7) was no less than 100 µM. The CC50 (MCF7) was greater than 100 µM, the growth at 0.01 µM (UO-31) was 86% and the GI50 (OVCAR-4 [5]) was 0.01 µM. The TGI (OVCAR-4 [5]) was greater than 100 µM, the CC50 (OVCAR-4 [5]) was greater than 100 µM and the growth at 1 µM (HCT-116) was 28%. The growth at 0.01 µM (OVCAR-4 [6]) was 89%, the growth at 0.01 µM (LOX IMVI) was 95% and the TGI (Hs-578T) was greater than 100 µM. The CC50 (Hs-578T) was greater than 100 µM, the growth at 0.1 µM (RPMI-8226) was 102% and the growth at 0.1 µM (SK-MEL-28 [7]) was 91%. The growth at 1 µM (OVCAR-3) was 10%, the growth at 1 µM (NCI-H23) was 42% and the growth at 0.1 µM (PC-3) was 87%. For the same compound, the growth at 0.1 µM (NCI-H322M) was 91% and the growth at 0.1 µM (U-251 [8]) was 90%.
For `CCc1ccccc1NC(=O)c1sc2nc3c(cc2c1N)C(=O)CCC3`, the GI50 (SK-MEL-28 [1]) was 0.001 µM, the LC50 (SK-MEL-28 [1]) was greater than 100 µM and the TGI (SK-MEL-28 [1]) was greater than 100 µM. The growth at 1 µM (CCRF-CEM) was 8%, the growth at 0.01 µM (SF-295) was 86% and the growth at 100 µM (SK-OV-3) was -4%. It also gave a growth at 0.1 µM (HT-29 [9]) of 100%, a growth at 0.01 µM (HOP-62) of 91% and a growth at 1 µM (HCT-15) of 30%. For the same compound, the growth at 0.1 µM (DU-145 [2]) was 103%, the GI50 (SN12C) was 0.676 µM and the TGI (SN12C) was greater than 100 µM. It also gave a CC50 (SN12C) greater than 100 µM, a GI50 (OVCAR-8) of 2.52 µM and a TGI (OVCAR-8) greater than 100 µM. It also gave a CC50 (OVCAR-8) greater than 100 µM, a growth at 100 µM (SF-268) of 12% and a growth at 0.01 µM (TK-10) of 93%. It also gave a growth at 1 µM (CAKI-1) of 33%, a growth at 0.1 µM (KM12) of 92% and a GI50 (SNB-19) of 0.763 µM. The LC50 (SNB-19) was greater than 100 µM, the TGI (SNB-19) was greater than 100 µM and the growth at 0.01 µM (NCI/ADR-RES) was 102%. The growth at 1 µM (DU-145 [3]) was 27%, the growth at 1 µM (ACHN) was 43% and the growth at 0.01 µM (U-251 [4]) was 96%. For the same compound, the GI50 (MCF7) was 0.312 µM, the TGI (MCF7) was greater than 100 µM and the CC50 (MCF7) was greater than 100 µM. The growth at 0.01 µM (UO-31) was 90%, the GI50 (OVCAR-4 [5]) was 0.0315 µM and the TGI (OVCAR-4 [5]) was greater than 100 µM. For the same compound, the CC50 (OVCAR-4 [5]) was greater than 100 µM, the growth at 1 µM (HCT-116) was 27% and the growth at 0.01 µM (OVCAR-4 [6]) was 89%. It also gave a growth at 0.01 µM (LOX IMVI) of 97%, a GI50 (Hs-578T) of 0.302 µM and a TGI (Hs-578T) greater than 100 µM. The CC50 (Hs-578T) was greater than 100 µM, the growth at 0.1 µM (RPMI-8226) was 96% and the growth at 0.1 µM (SK-MEL-28 [7]) was 79%. For the same compound, the growth at 1 µM (OVCAR-3) was 12%, the growth at 0.1 µM (NCI-H322M) was 99% and the growth at 100 µM (HT-29 [10]) was -7%.
